Activity calls are given as the source filed them. The calls are words filed in the database; no cut-off is given here.
Assays:
[1] = biological target: Histone deacetylase 2 (Homo sapiens, UniProt Q92769); assay: Inhibition of HDAC2 (unknown origin) using Fluor de Lys substrate by fluorescence assay relative to control
In short: (§1)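 Recombinant HDAC isoform assays run by a contract lab. Compounds in DMSO, 10-dose IC50 mode, 3-fold serial dilution from 50 μM. Duplicate runs; IC50 from curve fitting.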

[2] = biological target: Histone deacetylase 7 (Homo sapiens) (UniProt Q8WUI4); assay: Inhibition of HDAC7 (unknown origin) using Fluor de Lys substrate by fluorescence assay relative to control; in short: as §1
Sequence of Histone deacetylase 7 (Homo sapiens) (Q8WUI4 whole entry): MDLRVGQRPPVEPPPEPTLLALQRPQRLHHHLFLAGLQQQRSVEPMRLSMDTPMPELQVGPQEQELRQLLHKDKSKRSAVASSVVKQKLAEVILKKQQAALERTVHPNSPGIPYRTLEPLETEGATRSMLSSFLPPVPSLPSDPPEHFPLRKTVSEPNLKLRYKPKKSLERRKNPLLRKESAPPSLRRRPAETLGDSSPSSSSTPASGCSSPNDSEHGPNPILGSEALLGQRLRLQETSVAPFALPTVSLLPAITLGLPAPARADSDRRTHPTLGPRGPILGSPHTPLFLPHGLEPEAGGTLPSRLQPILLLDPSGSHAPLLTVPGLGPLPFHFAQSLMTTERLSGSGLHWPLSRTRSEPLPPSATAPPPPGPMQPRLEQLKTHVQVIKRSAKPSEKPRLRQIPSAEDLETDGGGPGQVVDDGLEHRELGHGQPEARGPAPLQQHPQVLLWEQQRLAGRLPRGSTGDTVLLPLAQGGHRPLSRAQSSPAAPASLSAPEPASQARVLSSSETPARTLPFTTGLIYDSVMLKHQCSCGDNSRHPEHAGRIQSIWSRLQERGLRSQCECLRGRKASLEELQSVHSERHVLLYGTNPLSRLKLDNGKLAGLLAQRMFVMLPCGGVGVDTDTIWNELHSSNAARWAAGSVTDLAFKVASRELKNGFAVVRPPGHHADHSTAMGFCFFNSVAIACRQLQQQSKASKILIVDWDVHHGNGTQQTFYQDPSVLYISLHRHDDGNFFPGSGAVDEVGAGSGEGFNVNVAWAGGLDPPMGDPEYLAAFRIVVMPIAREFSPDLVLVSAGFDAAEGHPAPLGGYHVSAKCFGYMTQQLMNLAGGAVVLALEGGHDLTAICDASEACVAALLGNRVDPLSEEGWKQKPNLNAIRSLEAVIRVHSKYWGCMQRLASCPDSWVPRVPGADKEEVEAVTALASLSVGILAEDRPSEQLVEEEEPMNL

[3] = biological target: Protein deacetylase HDAC6 (Homo sapiens) (UniProt Q9UBN7); assay: Inhibition of HDAC6 (unknown origin) using Fluor de Lys substrate by fluorescence assay relative to control; in short: as §1
Sequence of Protein deacetylase HDAC6 (Homo sapiens) (Q9UBN7 whole entry): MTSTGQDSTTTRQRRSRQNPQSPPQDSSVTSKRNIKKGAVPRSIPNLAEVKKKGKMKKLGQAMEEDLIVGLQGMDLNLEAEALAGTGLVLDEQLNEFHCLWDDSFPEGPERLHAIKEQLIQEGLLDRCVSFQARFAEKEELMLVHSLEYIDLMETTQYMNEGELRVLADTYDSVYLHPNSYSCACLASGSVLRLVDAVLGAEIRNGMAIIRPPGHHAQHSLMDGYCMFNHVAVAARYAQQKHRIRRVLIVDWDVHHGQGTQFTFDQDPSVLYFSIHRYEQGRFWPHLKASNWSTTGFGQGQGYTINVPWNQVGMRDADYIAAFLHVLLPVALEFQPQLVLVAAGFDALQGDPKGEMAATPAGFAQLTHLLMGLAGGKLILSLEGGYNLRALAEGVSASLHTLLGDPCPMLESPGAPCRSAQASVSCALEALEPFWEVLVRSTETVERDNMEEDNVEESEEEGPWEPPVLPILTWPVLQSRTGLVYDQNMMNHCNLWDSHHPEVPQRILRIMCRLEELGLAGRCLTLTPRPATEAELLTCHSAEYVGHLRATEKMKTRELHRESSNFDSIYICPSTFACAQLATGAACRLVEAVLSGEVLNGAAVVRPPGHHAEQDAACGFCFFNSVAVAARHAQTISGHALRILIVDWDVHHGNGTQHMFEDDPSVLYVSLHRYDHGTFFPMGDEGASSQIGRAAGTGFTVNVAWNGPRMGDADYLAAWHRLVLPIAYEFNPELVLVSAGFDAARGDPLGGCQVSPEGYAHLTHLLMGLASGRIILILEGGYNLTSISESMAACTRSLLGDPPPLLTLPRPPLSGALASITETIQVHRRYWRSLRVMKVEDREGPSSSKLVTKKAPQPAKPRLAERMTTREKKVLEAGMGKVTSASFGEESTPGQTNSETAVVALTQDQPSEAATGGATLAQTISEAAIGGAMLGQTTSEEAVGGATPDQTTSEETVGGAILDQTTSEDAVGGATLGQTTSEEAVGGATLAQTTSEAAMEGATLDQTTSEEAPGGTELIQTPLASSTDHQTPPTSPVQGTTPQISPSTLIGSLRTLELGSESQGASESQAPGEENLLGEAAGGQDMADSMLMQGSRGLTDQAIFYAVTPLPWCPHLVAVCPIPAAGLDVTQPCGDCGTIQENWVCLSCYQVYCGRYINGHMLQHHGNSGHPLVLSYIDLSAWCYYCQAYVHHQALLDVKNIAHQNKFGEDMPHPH

[4] = biological target: Polyamine deacetylase HDAC10 (Homo sapiens, UniProt Q969S8); assay: Inhibition of HDAC10 (unknown origin) using Fluor de Lys substrate by fluorescence assay relative to control; in short: as §1
Sequence of Polyamine deacetylase HDAC10 (Q969S8 whole entry): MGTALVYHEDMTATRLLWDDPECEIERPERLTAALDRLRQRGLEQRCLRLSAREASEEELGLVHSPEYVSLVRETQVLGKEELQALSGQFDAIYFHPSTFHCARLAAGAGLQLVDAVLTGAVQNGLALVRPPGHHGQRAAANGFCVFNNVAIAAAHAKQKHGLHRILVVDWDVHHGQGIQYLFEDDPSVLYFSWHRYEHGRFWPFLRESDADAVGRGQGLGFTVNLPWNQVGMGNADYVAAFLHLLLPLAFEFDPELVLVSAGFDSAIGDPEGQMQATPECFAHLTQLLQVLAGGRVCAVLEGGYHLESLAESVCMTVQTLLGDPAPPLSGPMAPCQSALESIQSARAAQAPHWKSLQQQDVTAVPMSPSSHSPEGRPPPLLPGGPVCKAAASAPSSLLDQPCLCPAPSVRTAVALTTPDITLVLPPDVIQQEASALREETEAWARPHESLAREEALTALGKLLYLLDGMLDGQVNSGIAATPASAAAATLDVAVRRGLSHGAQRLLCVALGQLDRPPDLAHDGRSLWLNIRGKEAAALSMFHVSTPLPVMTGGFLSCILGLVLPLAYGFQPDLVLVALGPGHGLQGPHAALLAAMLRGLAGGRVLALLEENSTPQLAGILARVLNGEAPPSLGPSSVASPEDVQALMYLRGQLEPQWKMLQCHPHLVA

[5] = biological target: Histone deacetylase 11 (Homo sapiens, UniProt Q96DB2); assay: Inhibition of HDAC11 (unknown origin) using Fluor de Lys substrate by fluorescence assay relative to control; in short: as §1
Sequence of Histone deacetylase 11 (Q96DB2 whole entry): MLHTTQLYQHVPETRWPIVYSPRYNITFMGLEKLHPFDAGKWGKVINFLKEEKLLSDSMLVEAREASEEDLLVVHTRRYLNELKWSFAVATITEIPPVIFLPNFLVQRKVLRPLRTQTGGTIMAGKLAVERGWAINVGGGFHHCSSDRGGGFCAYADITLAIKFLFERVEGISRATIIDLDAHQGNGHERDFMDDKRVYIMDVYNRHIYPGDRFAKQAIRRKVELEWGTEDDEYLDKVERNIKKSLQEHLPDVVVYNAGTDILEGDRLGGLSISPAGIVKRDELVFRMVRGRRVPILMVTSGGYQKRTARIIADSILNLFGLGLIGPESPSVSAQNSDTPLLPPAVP

[6] = test system: HL-60; assay: Antiproliferative activity against human HL60 assessed as reduction in cell viability measured after 72 hrs using alamar blue based fluorescence method; type: functional; conditions: HL-60, 72 h
In short: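 Leukemia lines grown in IMDM with penicillin/streptomycin, HL-60 with 20% FBS and K562 with 10% FBS, at 37 °C, 5% CO2. Cells in 96-well plates exposed to drug for 72 h. Alamar blue (1 mM solution) added for 5–6 h, fluorescence read at 530/590 nm.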

[7] = test system: MCF7; assay: Antiproliferative activity against human MCF7 assessed as reduction in cell viability measured after 72 hrs using alamar blue based fluorescence method; type: functional; conditions: MCF7, 72 h
In short: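 HCT116 and MCF-7 grown in McCoy's 5A with 10% FBS and penicillin/streptomycin at 37 °C, 5% CO2. Cells plated in 96-well format and exposed to drug for 72 h. Alamar blue (1 mM solution) added, incubated 5–6 h, fluorescence read at 530/590 nm.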

[8] = test system: K562; assay: Potency index, ratio of IC50 of chidamide to IC50 of test compound against human K562 cells; type: functional
[9] = test system: HCT-116; assay: Potency index, ratio of IC50 of chidamide to IC50 of test compound against human HCT116 cells; type: functional
[10] = test system: MCF7; assay: Potency index, ratio of IC50 of chidamide to IC50 of test compound against human MCF7 cells; type: functional
[11] = test system: HL-60(TB); assay: Growth inhibition of human HL-60(TB) cells assessed as cell growth inhibition at 10 uM incubated for 48 hrs by sulforhodamine B assay; type: functional; conditions: HL-60, 48 h, read-out: GI
[12] = test system: HOP-92; assay: Growth inhibition of human HOP92 cells assessed as cell growth inhibition at 10 uM incubated for 48 hrs by sulforhodamine B assay; type: functional; conditions: HOP-92, 48 h, read-out: GI
[13] = test system: NCI-H23; assay: Growth inhibition of human NCI-H23 cells assessed as cell growth inhibition at 10 uM incubated for 48 hrs by sulforhodamine B assay; type: functional; conditions: NCI-H23, 48 h, read-out: GI
[14] = test system: HCT-15; assay: Growth inhibition of human HCT15 cells assessed as cell growth inhibition at 10 uM incubated for 48 hrs by sulforhodamine B assay; type: functional; conditions: HCT-15, 48 h, read-out: GI
[15] = test system: KM12; assay: Growth inhibition of human KM12 cells assessed as cell growth inhibition at 10 uM incubated for 48 hrs by sulforhodamine B assay; type: functional; conditions: KM12, 48 h, read-out: GI
[16] = test system: ACHN; assay: Growth inhibition of human ACHN cells assessed as cell growth inhibition at 10 uM incubated for 48 hrs by sulforhodamine B assay; type: functional; conditions: read-out: GI
[17] = test system: A498; assay: Growth inhibition of human A498 cells assessed as cell growth inhibition at 10 uM incubated for 48 hrs by sulforhodamine B assay; type: functional; conditions: A498, 48 h, read-out: GI
[18] = test system: SF-539; assay: Growth inhibition of human SF539 cells assessed as cell growth inhibition at 10 uM incubated for 48 hrs by sulforhodamine B assay; type: functional; conditions: SF-539, 48 h, read-out: GI
[19] = test system: SNB-19; assay: Growth inhibition of human SNB19 cells assessed as cell growth inhibition at 10 uM incubated for 48 hrs by sulforhodamine B assay; type: functional; conditions: SNB-19, 48 h, read-out: GI
[20] = test system: SNB-75; assay: Growth inhibition of human SNB75 cells assessed as cell growth inhibition at 10 uM incubated for 48 hrs by sulforhodamine B assay; type: functional; conditions: SNB-75, 48 h, read-out: GI
[21] = test system: SK-MEL-2; assay: Growth inhibition of human SK-MEL-2 cells assessed as cell growth inhibition at 10 uM incubated for 48 hrs by sulforhodamine B assay; type: functional; conditions: SK-MEL-2, 48 h, read-out: GI
[22] = test system: SK-MEL-28; assay: Growth inhibition of human SK-MEL-28 cells assessed as cell growth inhibition at 10 uM incubated for 48 hrs by sulforhodamine B assay; type: functional; conditions: SK-MEL-28, 48 h, read-out: GI
[23] = test system: IGROV-1; assay: Growth inhibition of human IGROV1 cells assessed as cell growth inhibition at 10 uM incubated for 48 hrs by sulforhodamine B assay; type: functional; conditions: IGROV-1, 48 h, read-out: GI
[24] = test system: OVCAR-5; assay: Growth inhibition of human OVCAR5 cells assessed as cell growth inhibition at 10 uM incubated for 48 hrs by sulforhodamine B assay; type: functional; conditions: OVCAR-5, 48 h, read-out: GI
[25] = test system: T47D; assay: Growth inhibition of human T47D cells assessed as cell growth inhibition at 10 uM incubated for 48 hrs by sulforhodamine B assay; type: functional; conditions: read-out: GI
[26] = test system: Hs-578T; assay: Growth inhibition of human Hs 578T cells assessed as cell growth inhibition at 10 uM incubated for 48 hrs by sulforhodamine B assay; type: functional; conditions: read-out: GI
[27] = Metabolic stability in human liver microsomes assessed as internal clearance at 1 uM preincubated for 10 mins followed by NADPH addition measured upto 60 mins by LC-MS/MS analysis; type: ADME, Microsome; conditions: read-out: CLH
In short: (§2)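 Liver microsomes from male SD rat, dog or human at 0.5 mg/mL in 100 mM potassium phosphate pH 7.4 with 1 μM compound. Prewarmed 37 °C 10 min, started with 1 mM NADPH. Stopped at 0, 5, 10, 20, 40, 60 min with cold methanol containing glibenclamide internal standard; supernatant by LC–MS/MS; T1/2 and CLint derived.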

[28] = Metabolic stability in rat liver microsomes assessed as half life at 1 uM preincubated for 10 mins followed by NADPH addition measured upto 60 mins by LC-MS/MS analysis; type: ADME, Microsome; in short: as §2
[29] = Terminal half life in Sprague-Dawley rat at 10 mg/kg, po by LC-MS/MS analysis; type: ADME, organism-based; conditions: in vivo, read-out: beta t1/2 (converted)
In short: (§3)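 Male SD rats (199-214 g), three per route, single dose 1 mg/kg iv or 10 mg/kg po. Jugular blood (~200 μL) into heparinized tubes at set times; plasma by centrifugation, protein precipitation with acetonitrile containing verapamil and glibenclamide; drug measured by LC-MS/MS.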

[30] = Oral bioavailability in Sprague-Dawley rat at 10 mg/kg by LC-MS/MS analysis; type: ADME, organism-based; conditions: in vivo; in short: as §3

Sequence of Histone deacetylase 2 (Q92769 whole entry, canonical isoform): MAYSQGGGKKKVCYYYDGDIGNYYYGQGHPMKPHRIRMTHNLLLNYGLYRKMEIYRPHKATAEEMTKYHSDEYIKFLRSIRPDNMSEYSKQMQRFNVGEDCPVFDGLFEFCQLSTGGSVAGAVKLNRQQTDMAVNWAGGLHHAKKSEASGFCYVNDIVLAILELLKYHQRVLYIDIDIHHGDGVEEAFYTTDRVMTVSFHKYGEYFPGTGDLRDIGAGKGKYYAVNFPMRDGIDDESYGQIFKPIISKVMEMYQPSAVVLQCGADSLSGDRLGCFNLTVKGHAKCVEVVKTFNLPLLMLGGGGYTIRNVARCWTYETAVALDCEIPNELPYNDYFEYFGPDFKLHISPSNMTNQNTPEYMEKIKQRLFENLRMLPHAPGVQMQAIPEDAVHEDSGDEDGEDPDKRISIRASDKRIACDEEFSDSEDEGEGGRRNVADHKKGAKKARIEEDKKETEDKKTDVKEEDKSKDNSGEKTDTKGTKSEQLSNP

In the case of `Nc1cc(F)ccc1NC(=O)c1ccc(CNC(=O)/C=C2\NC(=O)c3ccccc32)cc1`, the IC50 [1] is reported as 75 nM, the inhibition [2] is reported as “inactive” and the inhibition [3] is reported as “inactive”. The IC50 [4] was 950 nM, the IC50 [5] was 632 nM and the IC50 [6] was 373 nM. The IC50 [7] was 14600 nM, the “Ratio IC50” value [8] was 4 and the “Ratio IC50” value [9] was 2.5. For the same compound, the “Ratio IC50” value [10] was 2, the inhibition of growth at 10 µM [11] was 84% and the inhibition of growth at 10 µM [12] was 58.6%. It also gave an inhibition of growth at 10 µM [13] of 26.5%, an inhibition of growth at 10 µM [14] of 0.12% and an inhibition of growth at 10 µM [15] of 26.9%. It also gave an inhibition of growth at 10 µM [16] of 15%, an inhibition of growth at 10 µM [17] of 47.1% and an inhibition of growth at 10 µM [18] of 44.8%. The inhibition of growth at 10 µM [19] was 13.6%, the inhibition of growth at 10 µM [20] was 30.6% and the inhibition of growth at 10 µM [21] was 52%. The inhibition of growth at 10 µM [22] was 33.8%, the inhibition of growth at 10 µM [23] was 22.8% and the inhibition of growth at 10 µM [24] was 36.4%. For the same compound, the inhibition of growth at 10 µM [25] was 58.2%, the inhibition of growth at 10 µM [26] was 29.3% and the microsomal CLint at 1 µM [27] was 4.8 µL/min/mg. It also gave a half-life at 1 µM [28] of 2.02 h, a half-life [29] of 1.3 h and a bioavailability [30] of 16%.

— ChEMBL document CHEMBL4387704, “Design, synthesis and biological evaluation of novel isoindolinone derivatives as potent histone deacetylase inhibitors” (Eur J Med Chem, 2019)
